A selection: hits, their analogues and other compounds. The true share with any hit is near 3.4%.
VIM-2 inh: blocks Pseudomonas aeruginosa VIM-2 metallo-beta-lactamase; purified VIM-2, nitrocefin hydrolysis, epi-absorbance fluorescence; inhibition, % at 5.6 µM; 290,000 compounds, 0.89% hits; AID 1527;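 active means inhibition above the mean of all tested compounds plus 3 SD, cutoff set per screening run, cut at about 7.5% in these data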;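 further: red hydrolysis product quenches plate fluorescence so inhibitors raise well fluorescence; 0% = enzyme with DMSO and 100% = DMSO without enzyme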
IMP-1 inhibitor: blocks Pseudomonas aeruginosa IMP-1 metallo-beta-lactamase; purified IMP-1, nitrocefin hydrolysis, epi-absorbance fluorescence; 290,000 compounds, 0.45% hits; inhibition, % at 5.6 µM; AID 1556;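 active means inhibition above the mean plus 3 SD of all compounds in the same screening run, cut at about 4.5% in these data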;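 further: 0% = IMP-1 with DMSO and 100% = DMSO wells lacking enzyme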
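System: purified IMP-1; amount: IMP-1 0.2 nM before substrate addition; compound: single dose, 5.6 µM; times: 25 °C, 15 min preincubation, 25 min reaction; signal: Epi-absorbance via hydrolysed-nitrocefin quenching of white-plate fluorescence, 480/530 nm, EDTA stop; benchmarks: DMSO with and without IMP-1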
CHT block: human CHT choline transport inhibition; Q9GZV3; CHT-expressing cells, membrane potential dye, choline response; hits give low values; B-score at 10 µM; 310,000 compounds, 0.86% hits; AID 488975;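 active means B-score over 3 SD under the library average, and starting fluorescence ratio not unusually high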;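 further: choline stimulus applied at its EC90 after an EC20 pre-addition; B-score computed on integrated fluorescence ratio after choline addition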
Target sequence (Q9GZV3 whole entry, looked up): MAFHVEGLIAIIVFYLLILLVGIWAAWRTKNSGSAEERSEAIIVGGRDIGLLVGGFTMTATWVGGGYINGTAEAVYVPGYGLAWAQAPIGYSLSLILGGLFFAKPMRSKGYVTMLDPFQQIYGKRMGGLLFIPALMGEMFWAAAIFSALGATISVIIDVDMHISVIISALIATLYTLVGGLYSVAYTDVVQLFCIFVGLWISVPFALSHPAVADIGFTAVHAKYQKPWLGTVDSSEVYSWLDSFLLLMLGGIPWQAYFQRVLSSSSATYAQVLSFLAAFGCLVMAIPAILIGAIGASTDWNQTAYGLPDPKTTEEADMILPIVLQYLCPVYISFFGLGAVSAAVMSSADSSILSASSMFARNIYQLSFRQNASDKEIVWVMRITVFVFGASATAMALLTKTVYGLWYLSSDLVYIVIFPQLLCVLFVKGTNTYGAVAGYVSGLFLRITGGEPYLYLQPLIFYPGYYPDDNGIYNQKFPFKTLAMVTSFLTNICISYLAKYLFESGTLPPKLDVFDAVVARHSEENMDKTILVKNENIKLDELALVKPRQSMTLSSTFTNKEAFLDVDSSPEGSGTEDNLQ
TMEM16A inh: blocks the mouse calcium-activated chloride channel TMEM16A | Q8BHY3 | HEK293 TMEM16A/YFP iodide influx fluorescence, ionomycin | normalized B-score (activity score, 25-100; higher = stronger inhibition) at 10 µM | 310,000 compounds, 1.2% hits;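 active means ratio plate-corrected score three or more library SD toward inhibition, starting fluorescence score within five deviations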;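 further: score derived from kinetic fluorescence span divided by baseline fluorescence per well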
TMEM16A act: activators or potentiators of mouse TMEM16A chloride channel | Q8BHY3 | HEK293 TMEM16A/YFP-H148Q/I152L, iodide quench fluorescence; hits give low values | B-score at 10 µM | 340,000 compounds, 0.3% hits;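 active means fluorescence-ratio B-score plate-corrected deviation score at least 3 library SD below zero, with starting fluorescence score within 5 deviations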;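 further: channel opened by trigger with iodide after compound preincubation; score built on the fluorescence ratio of max minus min over baseline; more negative score means more quench and so TMEM16A activation or potentiation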
CHT allo act: allosteric activators of human choline transporter CHT | Q9GZV3 | CHT-expressing cells, membrane potential dye, choline EC20; hits give high values; LV-AA mutant CHT in HEK293 cells | B-score at 10 µM | 310,000 compounds, 0.49% hits;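 active means initial fluorescence not abnormally high and integrated response B-score, plate-corrected, over 3 SD above library mean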
The depositor's hits bear a star; i = inactive; x = not tested or not shown.

SMILES	VIM-2 inh	IMP-1 inhibitor	CHT block	TMEM16A inh	TMEM16A act	CHT allo act
CC(C)(C)c1ccc(C(=O)N2CCC(C(=O)NC3CCCCCC3)CC2)cc1	-2.6	-0.8	-5.11*	i	i	i
CCNc1ccc(Br)cc(C(=O)/C=C/c2ccccc2Cl)c1=O	0.2	10.6*	i	i	i	i
Cc1ccc(C(=O)CN(C(=O)c2ccc(Cl)c(Cl)c2)N2C(=O)C3CCCCC3C2=O)cc1C (stereo unspecified)	-3.5	-3.9	i	i	-5.52*	i
COc1cccc(CNC(=O)CCS(=O)(=O)c2ccccc2Cl)c1	x	x	x	x	i	x
O=C(O)c1ccc(CSC2CCCCC2)cc1	0.1	-1.8	i	i	i	i
NS(=O)(=O)c1cccc(NC(=O)CSc2nc3nc(-c4cccs4)cc(C(F)(F)F)c3c(=O)[nH]2)c1	-0.2	-3.8	i	i	i	i
CSc1nc(SCCO)c2sc3nc(-c4ccco4)c4c(c3c2n1)CC(C)(C)OC4	2.7	3.6	x	x	i	x
C[C@H](NC(=O)c1nc[nH]c1C(=O)N1CCN(C(=O)OC(C)(C)C)CC1)c1ccccc1	x	x	x	x	-7.15*	x
NS(=O)(=O)c1ccc(NC(=S)NNC(=O)c2ccc(Br)o2)cc1	-6.6	5.2*	i	i	i	i
COc1cccc(CNc2ccccc2O)c1OCc1ccccc1F	-0.5	-3.2	i	i	i	i
Cc1nc2nc(-c3cccnc3)nn2c(C)c1Cl	10.6*	-0.5	i	i	i	i
Cc1ccc(CC(=O)Nc2ccccc2N2CCOCC2)cc1C	-5.8	6.3*	i	i	i	i
COc1cc(CNCCc2ccc(F)cc2)ccc1OCc1ccc(Cl)nc1	-3.7	-1.5	-5.85*	i	i	i
COc1ccc(N2CCN(c3ncnc4scc(-c5ccc(C)cc5)c34)CC2)cc1	-1.3	-0.8	i	i	i	i
O=C(c1cc(COc2c(F)cccc2F)on1)N1CCC(c2ccccc2F)C1 (stereo unspecified)	-3.6	0.8	i	i	i	i
O=C(COC(=O)c1cc(=O)c2ccccc2o1)Nc1ccccc1F	x	x	x	x	i	x
O=C(NCc1ccccc1Cl)c1ccc(S(=O)(=O)N2CCCC2)cc1	x	x	x	x	i	x
COc1cc(Br)c(CNc2cc(C)ccc2C)cc1OC	-1.5	4.7*	i	i	i	i
CC(=O)Nc1ccc(NC(=O)C(C)OC(=O)c2cccc(S(=O)(=O)N3CCCC3)c2)cc1 (stereo unspecified)	x	x	i	i	i	i
CCOC(=O)c1sc(NC(=O)c2cc(-c3ccccc3)nc3ccccc23)c(C#N)c1C	2.2	0.1	i	100*	i	i
Cc1cc2oc(=O)c(CC(=O)NCCCN(C)C)c(C)c2c2occ(C(C)(C)C)c12	8.9*	1.5	i	i	x	i
Cc1ccc(NC(=O)/C=C/c2ccco2)cc1S(=O)(=O)N1CCCCCC1	x	x	i	25*	i	i
Cc1cc(C2C(=O)CC(=O)CC2c2ccccc2)on1 (stereo unspecified)	3.2	7.7*	i	i	i	i
Cc1ccc(NC(=O)Cn2cc(C=O)c3ccccc32)cc1	-1.7	1.8	i	i	i	i
CSc1nc(N(CCO)CCO)c2sc3nc(-c4ccco4)c4c(c3c2n1)CCC4	1.4	12.4*	x	x	i	x
SMILES	VIM-2 inh	IMP-1 inhibitor	CHT block	TMEM16A inh	TMEM16A act	CHT allo act
Cc1sc2nc(COC(=O)CNC(=O)c3ccc(C(C)(C)C)cc3)[nH]c(=O)c2c1C	-3.8	8.6*	i	i	i	i
CC/C(=N\NC(=O)c1ccc2c(c1)OCO2)C12CC3CC(CC(C3)C1)C2	-2.8	-3.0	i	i	-6.11*	i
O=C(NCc1ccco1)c1ccccc1SCC(=O)N1CCCC1	x	x	x	x	i	x
Nc1ccccc1-n1c(=O)n(Cc2ccccc2F)c(=O)c2[nH]cnc21	-3.9	-2.6	i	i	i	i
COc1ccc(CNc2c(C(=O)O)cnc3c2cnn3C)cc1	9.9*	-3.2	i	i	i	i
CCCc1nnc2n1N=C(c1ccc(OC)c(OC)c1)CS2	-0.1	-2.1	-5.02*	i	i	i
C[C@H](NC(=O)c1nc[nH]c1C(=O)NCC(=O)OCc1ccccc1)C(=O)OC(C)(C)C	-0.2	-2.5	i	i	i	i
COC(=O)c1cc(NC(=S)Nc2cc(Cl)cc(Cl)c2)cc(C(=O)OC)c1	-2.8	-3.2	i	100*	i	i
CN(C)S(=O)(=O)Oc1cccc(C(=O)Nc2ccc(Cl)cc2)c1	-1.4	-3.0	i	100*	i	i
Cc1ccc(N(CCC(=O)O)S(=O)(=O)c2ccccc2)cc1	-1.8	-4.6	i	i	i	i
NS(=O)(=O)c1ccc(CCNC(=O)COC(=O)C2COc3ccccc3O2)cc1 (stereo unspecified)	x	x	x	x	i	x
O=C(NCc1ccccc1)C12CN(Cc3ccccc3)CC1C(c1cccc([N+](=O)[O-])c1)=NO2 (stereo unspecified)	-5.0	-1.8	i	i	i	i
Cc1cccc2cc(C#N)c(NCCCn3ccnc3)nc12	0.8	-0.5	i	i	i	i
Cc1ccc2oc(=O)c3cc(C(=O)NCCN4CCN(C)CC4)sc3c2c1	11.7*	-2.1	i	i	i	i
COC(=O)COc1ccc2c(c1)O/C(=C\c1cccc([N+](=O)[O-])c1)C2=O	2.0	-3.0	i	i	i	i
Nc1ccc(Br)c2c1C(=O)c1ccccc1C2=O	10.1*	-2.8	i	i	x	i
Cc1c(O)ccc2c(CN3CCN(Cc4ccccc4)CC3)cc(=O)oc12	0.1	0.2	i	i	i	i
CNc1ccc(Br)cc(C(=O)/C=C/c2cccc(Cl)c2Cl)c1=O	-1.6	5.9*	x	x	i	x
CNC(=O)CSCc1cnn(-c2ccccc2)c1-n1cccc1	-4.1	-3.8	i	i	i	i
CCN(CC)c1ccc2nc3ccccc3[n+](CC)c2c1	11.3*	-9.2	i	i	i	i
COc1ccc(OCC(=O)Nc2ccc(S(=O)(=O)Nc3cc(C)on3)cc2)cc1	x	x	i	i	i	i
COC(=O)c1ccccc1NC(=O)c1sc(N)nc1C	10.3*	-4.8	i	i	i	i
Cc1cc(C(F)(F)F)nc(SCC(=O)Nc2c(C)n(C)n(-c3ccccc3)c2=O)n1	0.1	-4.1	i	i	i	i

Screens deposited in PubChem by several laboratories.
